Compound activity: PubChem, several laboratories
Hits are enriched below; roughly 2.4% of the tested compounds scored in any of these assays.
aDG glyco up: increases alpha dystroglycan glycosylation. Pro5-aDG cells, alpha-DG glycosylation AlphaScreen (IIH6); 0% Pro5, 100% B10-LARGE cell signal. activation, % at 10 µM. 0.22% of 360,000 active;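 active = activation of at least 8% versus controls, or a plate z-score of at least 8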;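 note: Pro5 are CHO cells carrying HIG-tagged alpha-DG that lacks glycosylation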
MC4R ag barr: human MC4R agonism via beta-arrestin | 0.98% of 360,000 active | U2OS MC4R beta-arrestin complementation, luminescence; percent of melanotan II response, DMSO zero | activation, % at 8.9 µM | AID 540308 | P32245;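 active = activation above a per-plate cutoff, the mean activation of sample wells on that plate plus 3 SD, cut at about 8% in these data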
Tb MetRS inh: blocks T. brucei methionyl-tRNA synthetase activity | inhibition, % at 11.9 µM | purified T. brucei MetRS, ATP depletion, Kinase-Glo luminescence | 0.4% of 360,000 active;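 active = inhibition above a per-plate cutoff of the control wells' mean inhibition plus 3 SD, cut at about 5.5% in these data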
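Material – parasite MetRS enzyme · Medium – HEPES-MgCl2-KCl buffer plus DTT, spermine, BSA, pyrophosphatase · Reagent – ATP, methionine and E. coli bulk tRNA substrates · Times – 15 min enzyme-compound preincubation, 2 h reaction, 10 min detection, 25 °C · Measured by – luminescence of leftover ATP · Evaluation – percent inhibition relative to median high and low control wells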
H9c2 TAG inh: inhibitors of triacylglycerol accumulation; H9c2 cells, Nile Red lipid (TAG) fluorescence; cells loaded with 200 µM oleic acid; inhibition, % at 12.5 µM; 0.66% of 230,000 active;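 active = pattern-corrected inhibition of lipid staining of at least 50% with the nuclear-stain viability signal not falling by more than 50%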
NTR1 agonist: NTR1 (human) agonism; P30989; NTR1-U2OS beta-arrestin-GFP spot imaging, agonist mode; activation, % at 20 µM; 0.17% of 330,000 active; AID 493036;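 active = activation at or above 40% of the spot to cytoplasm intensity ratio, with at least 20 cells analyzed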
Target sequence (P30989 whole entry, looked up): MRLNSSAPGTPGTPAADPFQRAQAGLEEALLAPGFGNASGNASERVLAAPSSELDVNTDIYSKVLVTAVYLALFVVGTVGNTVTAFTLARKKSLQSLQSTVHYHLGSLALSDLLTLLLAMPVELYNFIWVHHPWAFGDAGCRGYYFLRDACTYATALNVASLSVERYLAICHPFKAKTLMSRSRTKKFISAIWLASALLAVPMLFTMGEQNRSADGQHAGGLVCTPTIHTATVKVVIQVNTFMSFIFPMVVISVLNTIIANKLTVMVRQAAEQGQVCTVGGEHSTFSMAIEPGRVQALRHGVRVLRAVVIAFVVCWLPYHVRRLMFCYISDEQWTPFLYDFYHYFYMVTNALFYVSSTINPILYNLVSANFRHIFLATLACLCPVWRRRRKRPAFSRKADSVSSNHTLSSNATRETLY
MC4R antag cAMP: antagonists of human melanocortin 4 receptor (MC4R). MC4R-expressing cells, MTII-stimulated cAMP, LANCE TR-FRET. inhibition, % at 6.5 µM. 0.48% of 360,000 active;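 active = inhibition above its plate's cutoff, the mean of tested wells on that plate plus 3 SD, cut at about 29% in these data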
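Assay system: U2OS cells stably expressing human melanocortin 4 receptor (MC4R) / Dosing: 6.5 µM / Timing: compound 30 min, challenge 1 h, detection 1 h / Measured by: Eu-cAMP/anti-cAMP TR-FRET, emission 671 nm / Replicates: singlicate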
cAMP nonselect: counter-screen for MC4R antagonists: nonselective cAMP signaling inhibitors; shares compounds with MC4R antag cAMP; parental U2OS, forskolin cAMP, LANCE TR-FRET; inhibition, % at 6.5 µM; 26% of 1,600 active;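 active = mean inhibition over triplicates above the low-control well mean plus 3 SD, set per campaign, cut at about 13% in these data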;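 note: signal is single emission at 671 nm which falls as cellular cAMP rises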
MC4R cAMP antag: human MC4R cAMP antagonism confirmation; 27% of 1,600 active; inhibition, % at 6.5 µM; shares compounds with MC4R antag cAMP; MC4R-expressing cells, MTII-stimulated cAMP, TR-FRET; in the data active = inhibition above about 29%
Numbers stand for hits; . = inactive; / = no result given; + = active, no number.

SMILES	aDG glyco up	MC4R ag barr	Tb MetRS inh	H9c2 TAG inh	NTR1 agonist	MC4R antag cAMP	cAMP nonselect	MC4R cAMP antag
Cc1nc(Cl)nc(N(C)c2ccccc2)c1[N+](=O)[O-]	.	.	.	.	.	36	22	.
O=C1C=CC(=O)N1CCCCCCCCCCN1C(=O)C=CC1=O	.	.	.	.	/	78	20	49
COc1ccc(C(=O)OCC(=O)NC(C)CCc2ccccc2)cc1OC (centres undefined)	.	.	.	/	.	31	.	.
CCNC(=O)C1(C)CCCN(Cc2cccc3c(OC)cc(C(=O)OCC)cc23)C1 (centres undefined)	.	.	.	.	/	.	/	/
NC(=Nc1c([N+](=O)[O-])cnc2ccccc12)N1CCOCC1	.	/	.	/	/	/	/	/
Cc1cccc(OCc2nc(C#N)c(NCc3ccc4c(c3)OCO4)o2)c1	.	.	.	.	.	.	/	/
CCN(CC)CCNc1ccnc2cc(Cl)ccc12	.	.	.	/	.	.	/	/
CCOC(=O)CSc1nnc(NCC(=O)OC(C)C)c(=O)[nH]1	.	.	.	.	.	35	18	.
NS(=O)(=O)c1ccc(CNC(=O)c2cc(-c3ccccn3)nc3ccc(Cl)cc23)cc1	.	.	.	.	.	29.6	.	.
CS(=O)(=O)c1ccc(Nc2nc(C(N)Cc3ccc(C(F)(F)F)cc3)cs2)cc1 (centres undefined)	.	.	.	.	/	.	/	/
Cc1ccc(S(=O)(=O)NCC(=O)OC(C)C(=O)Nc2ncc(Cl)cc2Cl)cc1 (centres undefined)	.	.	.	/	.	30.5	13.5	.
CCOC(=O)[C@]12CCCC=C1N(CCc1ccc(OC)c(OC)c1)C(=O)[C@H](CC(=O)NCC13CC4CC(CC(C4)C1)C3)C2	.	/	.	/	/	/	/	/
CC1(C(=O)Nc2cccc(C#N)c2)CCN1C(=O)Cc1ccc(-c2ccccc2)cc1 (centres undefined)	.	.	.	.	/	.	/	/
Clc1ccccc1COc1ccc(/C=N/n2cnnc2)cc1	.	.	.	/	.	.	/	/
CC(C)C[C@H]1CNC(=O)C(=O)N1CC1CCN(CCc2ccccc2)CC1	.	/	.	/	/	/	/	/
CCCC(=O)Nc1cccc(-c2nc3ccccc3o2)c1	.	.	.	.	.	.	/	/
COc1ccc(C2=NN(C(=O)c3cccs3)C(c3ccccc3OC)C2)cc1OC (centres undefined)	.	.	.	.	.	.	/	/
CC(=O)c1c(O)c(C)c(O)c2c1OC1=CC(=O)/C(=C(/C)N)C(=O)C12C (centres undefined)	.	.	.	.	/	36	.	.
COc1ccc(-c2c(Sc3ccccc3)c3cc(-c4ccc5c(c4)OCO5)ccc3n2C)cc1	.	/	.	/	/	/	/	/
CCOc1cccc(C2/C(=C(/O)c3ccc4c(c3)CC(C)O4)C(=O)C(=O)N2CCN2CCOCC2)c1 (centres undefined)	.	.	.	/	.	38	.	.
COc1ccccc1NS(=O)(=O)c1cccc(NC(=O)c2cc3ccccc3oc2=O)c1	.	.	.	/	.	28.8	.	.
Brc1ccsc1-c1csc(-c2ccncc2)n1	.	.	.	/	.	34	.	.
O=C(CCc1ccccc1)n1nc(-c2ccccc2)nc1NCc1ccco1	.	.	.	/	.	33	.	.
Cc1ccc2nc(SCc3ccc([N+](=O)[O-])cc3)nc(C)c2c1	.	.	.	/	.	.	/	/
COc1ccc(/C=N/Nc2cc(C)nc(NS(=O)(=O)c3ccc(C)cc3)n2)cc1	.	.	.	/	.	32	.	.
COC(=O)c1ccc(NC(=O)c2ccc3nccnc3c2)cc1	.	.	.	/	.	.	/	/
COc1ccc(C(=O)/C=C2\C(=O)Nc3ccc(Br)cc32)cc1	.	.	.	.	/	.	/	/
COc1ccc(-c2csc(NC(=O)c3cccc(N4C(=O)CCC4=O)c3)n2)cc1C	.	.	.	.	.	58	18	33
